According to ChEMBL document CHEMBL2057142, “Discovery and optimization of novel fatty acid transport protein 1 (FATP1) inhibitors” (Bioorg Med Chem Lett, 2012):

Experiments:
[1] = target: Long-chain fatty acid transport protein 1 (Mus musculus) (UniProt Q60714); assay: Inhibition of mouse recombinant FATP1 acyl-coA synthetase activity using [14C]oleic acid as substrate at 10 uM
How it was run: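 Same radiometric acyl-CoA synthetase assay with 10 μM [1-¹⁴C] oleic acid, 0.5 mM ATP, 0.5 mM CoA, 5 mM MgCl₂ in Tris-HCl pH 7.4 buffer with Triton X-100 and DTT; test compound at 10 μM, read-out as percent inhibition of ACS activity.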

[2] = target: Long-chain fatty acid transport protein 1 (Homo sapiens, UniProt Q6PCB7); assay: Inhibition of human recombinant FATP1 acyl-coA synthetase activity using [14C]oleic acid as substrate
Sequence of Long-chain fatty acid transport protein 1 (Homo sapiens, UniProt Q6PCB7) (Q6PCB7 whole entry): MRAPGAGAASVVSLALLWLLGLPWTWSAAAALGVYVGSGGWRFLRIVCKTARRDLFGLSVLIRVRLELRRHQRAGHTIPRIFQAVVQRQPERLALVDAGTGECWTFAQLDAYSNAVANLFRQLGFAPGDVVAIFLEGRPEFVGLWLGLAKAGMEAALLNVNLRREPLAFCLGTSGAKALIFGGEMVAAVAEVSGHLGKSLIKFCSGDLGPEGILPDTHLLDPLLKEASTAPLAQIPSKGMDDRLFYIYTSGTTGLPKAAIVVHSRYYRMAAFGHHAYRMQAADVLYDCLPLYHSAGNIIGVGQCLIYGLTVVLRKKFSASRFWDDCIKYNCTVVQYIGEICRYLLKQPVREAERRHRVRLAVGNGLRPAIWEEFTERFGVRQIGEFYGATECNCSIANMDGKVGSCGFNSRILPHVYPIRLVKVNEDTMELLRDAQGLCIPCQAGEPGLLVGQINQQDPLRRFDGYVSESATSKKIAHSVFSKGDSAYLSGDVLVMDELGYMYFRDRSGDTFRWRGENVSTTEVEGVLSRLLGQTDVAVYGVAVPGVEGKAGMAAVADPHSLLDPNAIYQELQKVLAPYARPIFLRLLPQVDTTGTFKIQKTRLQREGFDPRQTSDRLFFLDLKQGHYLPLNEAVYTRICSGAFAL

[3] = Oral bioavailability in rat at 10 mg/kg; type: ADME, organism-based; conditions: in vivo
How it was run: (§1)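 Rats dosed orally at 10 mg/kg in DMA/PG/(20% HPβCD in saline) 10:10:80; plasma levels measured, values averaged from two rats.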

[4] = Volume of distribution in rat at 1 mg/kg, iv; type: ADME, organism-based; parameters: dose 1 mg/kg, route intravenous; conditions: in vivo
How it was run: (§2)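 Intravenous dosing to rats at 1 mg/kg in DMA/PG/(20% HPβCD in saline) 10:10:80; plasma pharmacokinetic parameters averaged from two rats.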

[5] = (§3) AUC in rat at 10 mg/kg, po; type: ADME, organism-based, Plasma; parameters: dose 10 mg/kg, route oral; conditions: plasma; how it was run: as §1
[6] = (§4) Cmax in rat at 10 mg/kg, po; type: ADME, organism-based; parameters: dose 10 mg/kg, route oral; conditions: in vivo; how it was run: as §1
[7] = (§5) Half life in rat at 1 mg/kg, iv; type: ADME, organism-based; parameters: dose 1 mg/kg, route intravenous; conditions: in vivo; how it was run: as §2
[8] = (§6) Tmax in rat at 10 mg/kg, po; type: ADME, organism-based; parameters: dose 10 mg/kg, route oral; conditions: in vivo; how it was run: as §1
[9] = Metabolic stability in rat blood assessed as compound remaining after 2 hrs; type: ADME, tissue-based; conditions: read-out: Stability
How it was run: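 Test compound incubated with rat blood for 2 h; parent compound remaining (%) measured.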

[10] = target: Long-chain fatty acid transport protein 1 (Mus musculus, UniProt Q60714); assay: Inhibition of mouse recombinant FATP1 acyl-coA synthetase activity using [14C]oleic acid as substrate
Sequence of Long-chain fatty acid transport protein 1 (Mus musculus, UniProt Q60714) (Q60714 whole entry): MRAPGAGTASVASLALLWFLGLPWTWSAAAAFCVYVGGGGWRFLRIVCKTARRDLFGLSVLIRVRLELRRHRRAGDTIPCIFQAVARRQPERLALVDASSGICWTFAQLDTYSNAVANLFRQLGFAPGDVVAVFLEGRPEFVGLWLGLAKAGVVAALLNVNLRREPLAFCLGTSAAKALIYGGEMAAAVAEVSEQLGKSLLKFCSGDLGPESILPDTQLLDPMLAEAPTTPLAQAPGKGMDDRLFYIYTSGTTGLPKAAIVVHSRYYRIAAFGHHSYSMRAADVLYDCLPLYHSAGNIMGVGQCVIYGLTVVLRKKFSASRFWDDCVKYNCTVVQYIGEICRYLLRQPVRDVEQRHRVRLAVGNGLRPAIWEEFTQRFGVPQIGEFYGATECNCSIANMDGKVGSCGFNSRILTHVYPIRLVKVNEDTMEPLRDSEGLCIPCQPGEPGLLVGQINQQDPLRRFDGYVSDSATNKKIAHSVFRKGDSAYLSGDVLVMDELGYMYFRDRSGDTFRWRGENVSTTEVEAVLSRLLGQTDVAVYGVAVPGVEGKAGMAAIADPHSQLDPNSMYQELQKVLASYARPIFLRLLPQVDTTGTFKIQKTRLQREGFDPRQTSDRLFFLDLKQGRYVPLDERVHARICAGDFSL

[11] = Clearance in rat at 1 mg/kg, iv; type: ADME, organism-based; parameters: dose 1 mg/kg, route intravenous; conditions: in vivo; how it was run: as §2
Blood = assay: Drug metabolism in rat blood assessed as 1-(2-((4-ethyl-5-((phenylamino)methyl)-4H-1,2,4-triazol-3-ylthio)methyl)benzo[d]oxazol-5-yl)propan-1-ol formation; type: ADME, tissue-based
Rattus norvegicus [12] = assay: as §3; type: ADME, organism-based, Plasma; parameters: dose 10 mg/kg, route oral; conditions: in vivo, BLD = below limit of detection; how it was run: as §1
Rattus norvegicus [13] = assay: as §4; type: ADME, organism-based; parameters: dose 10 mg/kg, route oral; conditions: in vivo, BLD = below limit of detection; how it was run: as §1
Rattus norvegicus [14] = assay: as §5; type: ADME, organism-based; parameters: dose 1 mg/kg, route intravenous; conditions: in vivo, BLD = below limit of detection; how it was run: as §2
Rattus norvegicus [15] = assay: as §6; type: ADME, organism-based; parameters: dose 10 mg/kg, route oral; conditions: in vivo, BLD = below limit of detection; how it was run: as §1
Mus musculus [16] = assay: Drug metabolism in iv dosed mouse assessed as 2-(4-ethyl-5-((phenylamino)methyl)-4H-1,2,4-triazol-3-ylthio)acetic acid formation after 5 mins by LC/MS/MS analysis; type: ADME, organism-based; conditions: in vivo
How it was run: (§7)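 Compound dosed intravenously to mouse; blood sampled at 5 min and metabolites identified by LC–MS/MS analysis.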

Mus musculus [17] = assay: Drug metabolism in iv dosed mouse assessed as 2-(4-ethyl-5-((phenylamino)methyl)-4H-1,2,4-triazol-3-ylthio)-N-(4-(1-hydroxypropyl)phenyl)acetamide formation after 5 mins by LC/MS/MS analysis; type: ADME, organism-based; conditions: in vivo; how it was run: as §7

Sequence of Long-chain fatty acid transport protein 1 (Mus musculus) (Q60714 whole entry, looked up): as the sequence (Q60714 whole entry) above

| SMILES | IC50 [2] | IC50 [10] | also measured |
| --- | --- | --- | --- |
| CCn1c(CNc2ccccc2)nnc1SCC(=O)Nc1ccc(C(C)=O)cc1 | > 1000 nM |  | inhibition [1]: 63% |
| CCn1c(CNc2ccccc2)nnc1SCc1nc2cc(OC(F)(F)F)ccc2o1 | 100 nM | 91 nM | bioavailability [3]: 5.4%; Vd [4]: 1.73 L/kg; AUC [5]: 200 ng·h/mL; Cmax [6]: 190 ng/mL; half-life [7]: 61.2 min; Tmax [8]: 19.8 min; remaining at 2 h [9]: 100%; clearance [11]: 52 mL/min/kg |
| CCn1c(CNc2ccccc2)nnc1SCc1nc2cc(C(=O)C(C)C)ccc2o1 | 600 nM | 520 nM | remaining at 2 h [9]: 42% |
| CCn1c(CNc2ccccc2)nnc1SCc1nc2cc(C(F)(F)F)ccc2o1 | 360 nM | 360 nM | bioavailability [3]: 9.2%; Vd [4]: 1.86 L/kg; AUC [5]: 280 ng·h/mL; Cmax [6]: 220 ng/mL; half-life [7]: 73.8 min; Tmax [8]: 19.8 min; clearance [11]: 56 mL/min/kg |
| CCn1c(CNc2ccccc2)nnc1SCC(=O)Nc1ccc(C#N)cc1 | > 1000 nM | 5100 nM |  |
| CCOC(=O)c1ccc(NC(=O)CSc2nnc(CSCc3ccccc3)n2CC)cc1 | 7600 nM | > 10000 nM |  |
| CCn1c(CNc2ccccc2)nnc1SCC(=O)Nc1ccc(S(C)(=O)=O)cc1 | > 1000 nM | > 10000 nM |  |
| CCC(=O)c1ccc(N(C)C(=O)CSc2nnc(CNc3ccccc3)n2CC)cc1 | 580 nM | 2000 nM | remaining at 2 h [9]: 1.9% |
| CCC(=O)c1ccc(NC(=O)CSc2nnc(CNc3ccccc3)n2CC)cn1 | 400 nM | 1500 nM |  |
| C=CCn1c(CNc2ccccc2)nnc1SCC(=O)Nc1ccc(OC)cc1 | 6600 nM | > 10000 nM |  |
| CCOC(=O)c1ccc2c(c1)CCCN2C(=O)CSc1nnc(CNc2ccccc2)n1CC | > 1000 nM | 2900 nM |  |
| CCCC(=O)c1ccc(NC(=O)CSc2nnc(CNc3ccccc3)n2CC)cc1 | 230 nM | 1100 nM |  |
| CCOC(=O)c1ccc2c(c1)CCN2C(=O)CSc1nnc(CNc2ccccc2)n1CC | > 1000 nM | > 10000 nM |  |
| CC/C(=N/OC)c1ccc2oc(CSc3nnc(CNc4ccccc4)n3CC)nc2c1 | > 1000 nM | > 10000 nM |  |
| CCC(=O)c1ccc2oc(CS(=O)(=O)c3nnc(CNc4ccccc4)n3CC)nc2c1 | 1670 nM | 11900 nM | remaining at 2 h [9]: 44% |
| CCC(O)c1ccc2oc(CSc3nnc(CNc4ccccc4)n3CC)nc2c1 (stereo not drawn) | > 1000 nM | 3700 nM | remaining at 2 h [9]: 80% |
| CCOC(=O)c1ccc(NC(=O)CSc2nnc(CNc3ccccc3)n2CC)cc1 | 330 nM | 1100 nM |  |
| CCn1c(CNc2ccccc2)nnc1SCc1nc2cc(C)ccc2o1 | > 1000 nM | > 10000 nM |  |
| CC/C(=N/O)c1ccc2oc(CSc3nnc(CNc4ccccc4)n3CC)nc2c1 | 260 nM | 200 nM | remaining at 2 h [9]: 100% |
| CCNC(=O)c1ccc(NC(=O)CSc2nnc(CNc3ccccc3)n2CC)cc1 | > 1000 nM | > 10000 nM |  |
| CCn1c(CNc2ccccc2)nnc1SCC(=O)Nc1ccccc1 | > 1000 nM | > 10000 nM |  |

| SMILES | IC50 [2] | IC50 [10] | also measured |
| --- | --- | --- | --- |
| CCn1c(CNc2ccccc2)nnc1SCc1nc2ccc(Cl)cc2o1 | > 1000 nM | 5400 nM |  |
| CCn1c(CNc2ccccc2)nnc1SCc1nc2cc(Cl)ccc2o1 | > 1000 nM | 2300 nM | remaining at 2 h [9]: 92% |
| CCn1c(CNc2ccccc2)nnc1SCC(=O)Nc1ccc(OC)cc1 | > 1000 nM | > 10000 nM |  |
| CCn1nnc(-c2ccc(NC(=O)CSc3nnc(CNc4ccccc4)n3CC)cc2)n1 | > 1000 nM | > 10000 nM |  |
| CCn1c(CNc2ccccc2)nnc1SCC(=O)Nc1ccc(C(=O)N(C)C)cc1 | > 1000 nM | > 10000 nM |  |
| CCOC(=O)c1ccc2oc(CSc3nnc(CNc4ccccc4)n3CC)nc2c1 | 680 nM | 840 nM | remaining at 2 h [9]: 0% |
| CCC(=O)c1ccc2nc(CSc3nnc(CNc4ccccc4)n3CC)oc2c1 | 900 nM | 1200 nM | remaining at 2 h [9]: 35% |
| CCOC(=O)c1cccc(NC(=O)CSc2nnc(CNc3ccccc3)n2CC)c1 | > 1000 nM | 2900 nM |  |
| CCn1c(CNc2ccccc2)nnc1SCC(=O)Nc1ccc(C(=O)OC(C)(C)C)cc1 | > 1000 nM | > 10000 nM |  |
| CCn1c(CNc2ccccc2)nnc1SCc1nc2cc(F)ccc2o1 | > 1000 nM | 7800 nM |  |
| CCn1c(CNc2ccccc2)nnc1SCC(=O)Nc1ccc(C(=O)OC)cc1 | 540 nM |  | inhibition [1]: 56% |
| CCn1c(CNc2ccccc2)nnc1SCC(=O)Nc1ccc(C(=O)c2ccccc2)cc1 | > 1000 nM | > 10000 nM |  |
| CCC(=O)c1ccc2oc(CSc3nnc(CNc4ccccc4)n3CC)nc2c1 | 190 nM | 360 nM | Vd [4]: 2.69 L/kg; Drug metabolism (Blood): Active; AUC (Rattus norvegicus [12]): BLD; Cmax (Rattus norvegicus [13]): BLD; t1/2 (Rattus norvegicus [14]): BLD; Tmax (Rattus norvegicus [15]): BLD; remaining at 2 h [9]: 8.9%; clearance [11]: 378 mL/min/kg |
| CCC(=O)c1ccc(NC(=O)CSc2nnc(CNc3ccccc3)n2CC)cc1 | 400 nM | 1000 nM | Drug metabolism (Mus musculus [16]): Active; remaining at 2 h [9]: 28%; Drug metabolism (Mus musculus [17]): Active |
| CCn1c(CNc2ccccc2)nnc1SCC(=O)Nc1ccc(C(=O)NC)cc1 | > 1000 nM | > 10000 nM |  |
| CCn1c(CNc2ccccc2)nnc1SCc1nc2cc(OC)ccc2o1 | > 1000 nM | 2700 nM |  |
| CCc1ccc2oc(CSc3nnc(CNc4ccccc4)n3CC)nc2c1 | > 1000 nM | 1800 nM |  |
| CCn1c(CNc2ccccc2)nnc1SCC(=O)Nc1ccc(Cl)cc1 | > 1000 nM | > 10000 nM |  |
| CCn1c(CNc2ccccc2)nnc1SCC(=O)Nc1ccc(C(=O)O)cc1 | > 1000 nM | > 10000 nM |  |
| CCn1c(CNc2ccccc2)nnc1SCc1nc2ccccc2o1 | > 1000 nM | > 10000 nM |  |
| CCC(=O)c1ccc(N(CC)C(=O)CSc2nnc(CNc3ccccc3)n2CC)cc1 | > 1000 nM | > 10000 nM |  |
